ChEMBL document CHEMBL4689842, “EUbOPEN Chemogenomics Library wave 1” (2021)

Test system: Fibroblast
Experiment: Multiplex assay against human fibroblast
Type: toxicity, cell-based
Summary of the method: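 Live cells were stained at seeding with Hoechst33342, BioTracker Green Microtubule Cytoskeleton Dye, MitoTracker Red and Annexin V Alexa Fluor 680. Following compound addition, they were imaged on a CQ1 microscope at 37°C and 5% CO2 and gated by CellPathfinder machine learning into Hoechst high-intensity objects or normal cells, with normal cells split into healthy, pyknosed or fragmented nuclei and pyknosed cells into mitotic or apoptotic. Tubulin, mitochondrial-mass and membrane-permeability phenotypes are per cents of healthy-nucleus cells.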

[1] = 12 h, 1 µM, compound concentration 1 uM, replicate 1
[2] = 12 h, 1 µM, compound concentration 1 uM, replicate 2
[3] = 12 h, 10 µM, compound concentration 10 uM, replicate 1
[4] = 12 h, 10 µM, compound concentration 10 uM, replicate 2
[5] = 24 h, 1 µM, compound concentration 1 uM, replicate 1
[6] = 24 h, 1 µM, compound concentration 1 uM, replicate 2
[7] = 24 h, 10 µM, compound concentration 10 uM, replicate 1
[8] = 24 h, 10 µM, compound concentration 10 uM, replicate 2
[9] = 48 h, 1 µM, compound concentration 1 uM, replicate 1
[10] = 48 h, 1 µM, compound concentration 1 uM, replicate 2
[11] = 48 h, 10 µM, compound concentration 10 uM, replicate 1
[12] = 48 h, 10 µM, compound concentration 10 uM, replicate 2

CCCSc1nc(N[C@@H]2C[C@H]2c2ccc(F)c(F)c2)c2nnn([C@@H]3C[C@H](OCCO)[C@@H](O)[C@H]3O)c2n1 [TICAGRELOR]
Population Apoptotic (%) [1]: 55% | Population Fragmented Nuclei (%) [1]: 17% | Population Healthy Nuclei (%) [1]: 48% | Population Hoechst High Intensity Objects (%) [1]: 9% | Population Membrane Permeable-Phenotype (%) [1]: 21% | Population Mitochondria Different-Phenotype (%) [1]: 5% | Population Mitotic Cells (%) [1]: 44% | Population Normal (%) [1]: 90% | Population Pyknosed Nuclei (%) [1]: 33% | Population Tubulin-Different-Phenotype (%) [1]: 46% | Total Cell Count [1]: 179 | Population Apoptotic (%) [2]: 66% | Population Fragmented Nuclei (%) [2]: 1% | Population Healthy Nuclei (%) [2]: 93% | Population Hoechst High Intensity Objects (%) [2]: 5% | Population Membrane Permeable-Phenotype (%) [2]: 5% | Population Mitochondria Different-Phenotype (%) [2]: 18% | Population Mitotic Cells (%) [2]: 33% | Population Normal (%) [2]: 94% | Population Pyknosed Nuclei (%) [2]: 4% | Population Tubulin-Different-Phenotype (%) [2]: 13% | Total Cell Count [2]: 82 | Population Apoptotic (%) [3]: 56% | Population Fragmented Nuclei (%) [3]: 29% | Population Healthy Nuclei (%) [3]: 27% | Population Hoechst High Intensity Objects (%) [3]: 12% | Population Membrane Permeable-Phenotype (%) [3]: 12% | Population Mitochondria Different-Phenotype (%) [3]: 78% | Population Mitotic Cells (%) [3]: 43% | Population Normal (%) [3]: 87% | Population Pyknosed Nuclei (%) [3]: 43% | Population Tubulin-Different-Phenotype (%) [3]: 90% | Total Cell Count [3]: 139 | Population Apoptotic (%) [4]: 75% | Population Fragmented Nuclei (%) [4]: 7% | Population Healthy Nuclei (%) [4]: 79% | Population Hoechst High Intensity Objects (%) [4]: 11% | Population Membrane Permeable-Phenotype (%) [4]: 43% | Population Mitochondria Different-Phenotype (%) [4]: 98% | Population Mitotic Cells (%) [4]: 25% | Population Normal (%) [4]: 88% | Population Pyknosed Nuclei (%) [4]: 12% | Population Tubulin-Different-Phenotype (%) [4]: 96% | Total Cell Count [4]: 67 | Population Apoptotic (%) [5]: 43% | Population Fragmented Nuclei (%) [5]: 18% | Population Healthy Nuclei (%) [5]: 62% | Population Hoechst High Intensity Objects (%) [5]: 9% | Population Membrane Permeable-Phenotype (%) [5]: 26% | Population Mitochondria Different-Phenotype (%) [5]: 12% | Population Mitotic Cells (%) [5]: 56% | Population Normal (%) [5]: 90% | Population Pyknosed Nuclei (%) [5]: 19% | Population Tubulin-Different-Phenotype (%) [5]: 50% | Total Cell Count [5]: 172 | Population Apoptotic (%) [6]: 57% | Population Fragmented Nuclei (%) [6]: 3% | Population Healthy Nuclei (%) [6]: 87% | Population Hoechst High Intensity Objects (%) [6]: 2% | Population Membrane Permeable-Phenotype (%) [6]: 4% | Population Mitochondria Different-Phenotype (%) [6]: 20% | Population Mitotic Cells (%) [6]: 42% | Population Normal (%) [6]: 97% | Population Pyknosed Nuclei (%) [6]: 8% | Population Tubulin-Different-Phenotype (%) [6]: 11% | Total Cell Count [6]: 81 | Population Apoptotic (%) [7]: 55% | Population Fragmented Nuclei (%) [7]: 27% | Population Healthy Nuclei (%) [7]: 33% | Population Hoechst High Intensity Objects (%) [7]: 16% | Population Membrane Permeable-Phenotype (%) [7]: 18% | Population Mitochondria Different-Phenotype (%) [7]: 67% | Population Mitotic Cells (%) [7]: 44% | Population Normal (%) [7]: 83% | Population Pyknosed Nuclei (%) [7]: 38% | Population Tubulin-Different-Phenotype (%) [7]: 94% | Total Cell Count [7]: 133 | Population Apoptotic (%) [8]: 83% | Population Fragmented Nuclei (%) [8]: 7% | Population Healthy Nuclei (%) [8]: 73% | Population Hoechst High Intensity Objects (%) [8]: 8% | Population Membrane Permeable-Phenotype (%) [8]: 65% | Population Mitochondria Different-Phenotype (%) [8]: 97% | Population Mitotic Cells (%) [8]: 16% | Population Normal (%) [8]: 91% | Population Pyknosed Nuclei (%) [8]: 19% | Population Tubulin-Different-Phenotype (%) [8]: 97% | Total Cell Count [8]: 80 | Population Apoptotic (%) [9]: 44% | Population Fragmented Nuclei (%) [9]: 25% | Population Healthy Nuclei (%) [9]: 55% | Population Hoechst High Intensity Objects (%) [9]: 9% | Population Membrane Permeable-Phenotype (%) [9]: 16% | Population Mitochondria Different-Phenotype (%) [9]: 5% | Population Mitotic Cells (%) [9]: 55% | Population Normal (%) [9]: 90% | Population Pyknosed Nuclei (%) [9]: 19% | Population Tubulin-Different-Phenotype (%) [9]: 36% | Total Cell Count [9]: 167 | Population Apoptotic (%) [10]: 66% | Population Fragmented Nuclei (%) [10]: 27% | Population Healthy Nuclei (%) [10]: 68% | Population Hoechst High Intensity Objects (%) [10]: 10% | Population Membrane Permeable-Phenotype (%) [10]: 18% | Population Mitochondria Different-Phenotype (%) [10]: 3% | Population Mitotic Cells (%) [10]: 33% | Population Normal (%) [10]: 89% | Population Pyknosed Nuclei (%) [10]: 3% | Population Tubulin-Different-Phenotype (%) [10]: 57% | Total Cell Count [10]: 88 | Population Apoptotic (%) [11]: 69% | Population Fragmented Nuclei (%) [11]: 50% | Population Healthy Nuclei (%) [11]: 31% | Population Hoechst High Intensity Objects (%) [11]: 20% | Population Membrane Permeable-Phenotype (%) [11]: 22% | Population Mitochondria Different-Phenotype (%) [11]: 62% | Population Mitotic Cells (%) [11]: 30% | Population Normal (%) [11]: 79% | Population Pyknosed Nuclei (%) [11]: 18% | Population Tubulin-Different-Phenotype (%) [11]: 90% | Total Cell Count [11]: 159 | Population Apoptotic (%) [12]: 75% | Population Fragmented Nuclei (%) [12]: 32% | Population Healthy Nuclei (%) [12]: 61% | Population Hoechst High Intensity Objects (%) [12]: 5% | Population Membrane Permeable-Phenotype (%) [12]: 2% | Population Mitochondria Different-Phenotype (%) [12]: 84% | Population Mitotic Cells (%) [12]: 25% | Population Normal (%) [12]: 94% | Population Pyknosed Nuclei (%) [12]: 6% | Population Tubulin-Different-Phenotype (%) [12]: 92% | Total Cell Count [12]: 135
